Rows were chosen to be rich in hits. Some 2.1% of all compounds tested hit in one or more screens of this group.
FGF22 binding: FGF22 (human) thermal shift binding; Q9HCT0; recombinant FGF22 thermal shift, SYPRO orange fluorescence; percent of sucrose octasulfate shift, DMSO zero; activity (Tm shift, normalised), % at 9.99 µM; 1.5% of 340,000 active; AID 651658;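 active = mean Tm shift, scaled 0 neutral to 100 positive control, at about 1.3% or above, every replicate too, limit read from the data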
ARNT-TACC3 inh: ARNT/TACC3 interaction disruption. Q9Y6A5. AlphaScreen His-ARNT PAS-B/GST-TACC3 binding, luminescence; TACC3 fragment carries E629A point mutation. inhibition, % at 9.99 µM. 0.66% of 390,000 active;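 active = mean inhibition of replicates at least 50% and at least half of replicates each reaching 50%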;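 note: 0% = complete ARNT plus TACC3 wells and 100% = ARNT alone without TACC3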
ERp5 block: inhibitors of human ERp5; Q15084; ERp5 insulin aggregation, absorbance 650 nm, 90 min; inhibition, % at 9.99 µM; 0.05% of 350,000 active; AID 651711;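 active = mean replicate inhibition above about 25%, with every replicate also reaching it, limit read from the data, passing the limit was not always enough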
FN deposit inh: fibronectin deposition inhibition. AID 743247. AH1F fibroblasts, Alexa488-fibronectin deposition fluorescence, overnight. 0.086% of 350,000 active. inhibition, % at 12.6 µM;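 active = mean inhibition across replicates of 30% or more, regardless of how many single replicates reach that level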;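 note: positive control wells lacked labelled fibronectin entirely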
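test system = AH1F fibroblasts assembling fluorescent fibronectin matrix | quantity = 10000 AH1F cells per well | buffer or medium = DMEM plus 2% serum, read in PBS | doses = single dose, pinned | incubation = 1 h cell attachment, overnight exposure to compound and label | detection = fluorescence at 485 nm excitation, 525 nm emission | read-out basis = inhibition from reduced deposited-fibronectin fluorescence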
PDI inh: PDI (human) enzyme inhibition; PDI insulin aggregation turbidity, A650, 90 min; AID 588391; 0.052% of 350,000 active; P07237; inhibition, % at 10 µM;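 active = mean inhibition across replicates of 30% or more, whatever share of single replicates reach that level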
Target sequence (P07237 whole entry, looked up): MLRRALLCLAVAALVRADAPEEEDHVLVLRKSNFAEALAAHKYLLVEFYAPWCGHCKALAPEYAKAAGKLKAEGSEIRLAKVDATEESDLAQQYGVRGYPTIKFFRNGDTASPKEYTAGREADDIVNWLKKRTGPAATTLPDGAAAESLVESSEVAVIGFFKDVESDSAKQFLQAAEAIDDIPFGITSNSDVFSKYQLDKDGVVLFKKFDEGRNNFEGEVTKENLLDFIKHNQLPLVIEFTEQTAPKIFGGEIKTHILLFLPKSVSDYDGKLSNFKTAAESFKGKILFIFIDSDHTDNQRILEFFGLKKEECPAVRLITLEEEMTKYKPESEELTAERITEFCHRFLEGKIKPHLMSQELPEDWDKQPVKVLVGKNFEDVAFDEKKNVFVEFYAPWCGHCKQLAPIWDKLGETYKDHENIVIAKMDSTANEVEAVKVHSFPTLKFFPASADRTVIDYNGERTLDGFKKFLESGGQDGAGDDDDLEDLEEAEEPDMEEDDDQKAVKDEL
MLL AF4-AF9 inh: blocks AF4 peptide binding to human AF9; AlphaScreen, biotin-AF4 peptide binding to FLAG-AF9; inhibition, % at 10 µM; 0.47% of 350,000 active; AID 651704;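 active = every replicate reaching a set inhibition limit, whatever the replicate mean, cut at about 25% in these data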;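 note: 0% = plate neutral control median and 100% = total signal loss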
* = called active by the depositor; · = not tested or not shown.

SMILES	FGF22 binding	ARNT-TACC3 inh	ERp5 block	FN deposit inh	PDI inh	MLL AF4-AF9 inh
O=C(Cc1ccccc1)Nc1nnc(-c2ccccc2)o1	0	17	5	11	4	-2
CC1=NN(c2ccc(C(=O)O)cc2)C(=O)/C1=C\c1ccc(OC(=O)c2cccs2)cc1	43*	28	0	7	-3	-2
COc1ccc(/C=N/Nc2nnc(C)n2N)cc1OC	0	54*	3	-1	6	-1
O=C(CCl)N1c2ccccc2Sc2ccc3ccccc3c21	·	·	·	·	-1	·
O=C(NCC[C@@H]1CC[C@@H](NC(=O)C2CCCCC2)[C@H](CO)O1)Nc1ccc(Cl)cc1	0	·	2	-2	·	13
COc1ccc(S(=O)(=O)N(C)C[C@H]2Oc3c(NS(=O)(=O)c4c(C)noc4C)cccc3C(=O)N([C@H](C)CO)C[C@H]2C)cc1	0	6	5	·	·	2
CO[C@@H]1CN(C)C(=O)c2ccc(NS(=O)(=O)c3ccccc3F)cc2OC[C@H](C)NC[C@H]1C	0	0	-3	-7	·	-3
N#C[C@H]1[C@@H](c2ccc(-c3cccc(F)c3)cc2)[C@@H](CO)N1C(=O)NC1CCCCC1	·	·	-4	-9	·	1
CCC(=O)N(C)C[C@@H]1Oc2cc(C#Cc3ccccc3)ccc2S(=O)(=O)N([C@@H](C)CO)C[C@H]1C	0	2	-5	-3	·	-5
CCCCN(CC)c1nc(-c2ccncc2)nc2ccccc12	·	-3	·	·	-1	·
S=c1[nH]nc(-c2ccccc2Cl)n1/N=C/C=C/c1ccco1	0	·	1	4	-3	47*
C[C@@H]1CN([C@@H](C)CO)C(=O)c2cc(NC(=O)Nc3ccc4c(c3)OCO4)ccc2O[C@@H]1CN(C)Cc1ccc(C(=O)O)cc1	0	2	39*	·	·	0
CCCN1[C@@H]2c3ccc(-c4ccccc4)c(=O)n3C[C@@H]2[C@@H](CO)[C@@H]1C(=O)NCC(F)(F)F	0	4	-8	·	·	-1
CCOC(=O)Cc1csc(NC(=O)CCSc2ccccc2)n1	2.5*	-1	-3	0	2	-2
Cc1ccc(N(CC(=O)NC(C)(C)C)C(=O)CNC(=O)c2cccs2)c(C)c1	43*	-5	0	·	-10	-1
Cc1ccc(-c2ccc3c(c2)O[C@@H](CN(C)C(=O)Nc2ccc(F)cc2)[C@H](C)CN([C@@H](C)CO)S3(=O)=O)cc1	0	-1	3	3	·	2
Cc1nnc2sc(SCC(=O)Nc3cccc(Cl)c3)nn2c1=O	0	65*	2	·	-2	-2
C[C@@H]1CCCCO[C@@H](CN(C)C(=O)Nc2cccc3ccccc23)[C@H](C)CN([C@H](C)CO)C(=O)c2cc(NC(=O)Cc3ccccc3)ccc2O1	-1	-8	5	·	·	-3
CCCNC(=O)[C@H]1[C@H](CO)[C@H]2Cn3c(ccc(-c4cccc(OC)c4)c3=O)[C@H]2N1Cc1nccs1	·	·	-1	·	·	5
COc1cccc(CN2CC3(C2)CN(C(=O)C2CC2)[C@@H](CO)c2c3c3ccc(OC)cc3n2C)c1	·	·	·	·	·	26*
O=C(O)c1cccc(Nc2nc(C(F)(F)F)nc3ccccc23)c1	2.0*	0	-5	2	2	0
CCCNC(=O)Nc1ccc2c(c1)C(=O)N(C)[C@H]1CC[C@@H](CC(=O)O)O[C@@H]1CO2	0	-23	·	-11	·	·
Cc1ccc(C(=O)N/C(=C\c2ccc(-c3cccc([N+](=O)[O-])c3)o2)C(=O)NCCCN(C)C)cc1	0	8	-2	-2	-12	13
Oc1c(CN2CCCCC2)cc(COCc2ccccc2)c2cccnc12	·	62*	·	2	0	·
Cc1ccc(NC(=O)CSc2ncc(S(=O)(=O)c3ccccc3)c(=O)[nH]2)cc1C	·	-41	·	·	-5	·
SMILES	FGF22 binding	ARNT-TACC3 inh	ERp5 block	FN deposit inh	PDI inh	MLL AF4-AF9 inh
C[C@H]1CCCCO[C@H](CN(C)CC2CCCCC2)[C@@H](C)CN([C@@H](C)CO)C(=O)c2cc(NC(=O)c3ccccc3)ccc2O1	-1	-2	-4	1	·	0
O=C(CSc1nc2nn(-c3ccccc3)c(=O)c-2c2n1CCCCC2)c1ccc(O)c(O)c1	·	5	·	·	53*	·
C[C@@H]1CN([C@@H](C)CO)C(=O)c2cc(C3=CCCCC3)cnc2O[C@@H]1CN(C)C(=O)Cc1cccnc1	0	0	0	-37	·	-2
OC(CNC1CCCc2ccccc21)COc1c(Cl)cccc1Cl (stereo not given)	44*	6	4	42*	-8	3
CCOc1cc(CNCC(C)C)cc(Cl)c1OCc1ccccc1	44*	1	5	-10	7	-7
CCCCNc1ccc(C(F)(F)F)cc1S(=O)(=O)NCCc1ccc(F)cc1	21*	-5	6	-1	3	-2
COc1ccc(C)cc1NS(=O)(=O)c1cn(C)nc1C	43*	11	-61	6	-4	-8
COCCCNC(=S)NNC(=O)c1ccccn1	0	67*	5	4	1	-2
COc1ccc(C)cc1NS(=O)(=O)c1ccc2c(c1)CCN2C(C)=O	0	-4	0	-3	8	-1
O=C(C[C@@H]1C[C@@H]2c3cc(NC(=O)NC4CCCC4)ccc3O[C@@H]2[C@H](CO)O1)NCc1cc(F)ccc1F	·	·	·	-12	·	·
C[C@@H]1CN([C@H](C)CO)C(=O)c2cc(NC(=O)Nc3cccc4ccccc34)ccc2O[C@@H]1CN(C)C(=O)Nc1cccc2ccccc12	0	15	33*	·	·	-1
Cc1ccc(C(=O)N/C(=C\c2ccc3c(c2)OCO3)C(=O)Nc2ccc(C(=O)O)cc2)cc1	43*	0	4	9	11	-2
CCC(=O)N1[C@@H](CO)[C@H](c2ccccc2)[C@@H]1CNC(=O)CN1CCOCC1	0	-2	-1	-8	·	-3
CCNC(=O)C[C@@H]1CC[C@H]2[C@@H](COC[C@@H](O)CN2Cc2ccncc2)O1	0	8	·	3	·	·
O=C(Nc1nccs1)C1CC(=O)N(Cc2ccco2)C1 (stereo not given)	43*	-5	6	-1	-2	-1
CCOc1cccc(C(=O)Nc2cccc(NC(=O)c3ccco3)c2)c1	1.5*	-4	1	0	2	0
CC(C)C(NC(=O)c1ccccc1Br)c1ccccc1 (stereo not given)	43*	-5	1	7	0	-1
O=C(C[C@H]1C=C[C@@H](NC(=O)C2CC2)[C@H](CO)O1)NCc1ccccc1Cl	0	-11	-2	-1	·	0
CN1CCN(c2ccc(NC(=O)c3ccc(Oc4ccccc4)cc3)cc2)CC1	0	4	2	1	-6	14
S=c1[nH]nc(-c2ccncc2)n1/N=C/C=C/c1ccco1	0	-1	-2	-1	15	-5
CC(C)(C)C(=O)Nc1ccccc1C(=O)NCCCn1ccnc1	0	61*	-1	9	2	1

Source: PubChem BioAssay
